Measurements taken from ChEMBL document CHEMBL3992553, “New nitrofurans amenable by isocyanide multicomponent chemistry are active against multidrug-resistant and poly-resistant Mycobacterium tuberculosis” (Bioorg Med Chem, 2017).
≈ marks a conversion by molar mass, not a printed value.

How the values were obtained:
Staphylococcus aureus [1] = assay: Antibacterial activity against methicillin-resistant Staphylococcus aureus DSM 11822 after 18 hrs; type: functional; conditions: DSM 11822, 18 h
In short: (§1)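 Broth microdilution MIC. Gram-negatives grown overnight at 37 °C in Müller-Hinton broth + 1% glucose, pH 7.2; Gram-positives in trypticase soy broth with yeast extract, pH 7.2. Inoculum 5×10^5 cfu/mL final. Serial dilutions from 100 µM down to 0.2 µM, DMSO ≤1%. 18 h at 37 °C, moist; OD600. MIC = lowest concentration completely suppressing growth.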

Staphylococcus aureus [2] = assay: Antibacterial activity against methicillin-resistant Staphylococcus aureus RKI 11-02670 after 18 hrs; type: functional; conditions: RKI 11-02670, 18 h; in short: as §1
Enterococcus faecium = assay: Antibacterial activity against Enterococcus faecium DSM 20477 after 18 hrs; type: functional; conditions: DSM 20477, 18 h; in short: as §1
Escherichia coli [3] = assay: Growth inhibition of Escherichia coli DSM 1116 at 100 uM after 18 hrs relative to control; type: functional; conditions: DSM 1116, 18 h, read-out: GI
In short: (§2)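 Gram-negative culture grown overnight at 37 °C in Müller-Hinton broth + 1% glucose, pH 7.2, then tested at 5×10^5 cfu/mL final. Compound at 100 µM from DMSO stock, DMSO ≤1%. Incubated 18 h at 37 °C under moist conditions. OD600 read; value reported as % growth inhibition.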

Pseudomonas aeruginosa [4] = assay: Growth inhibition of Pseudomonas aeruginosa PA7 DSM 24068 at 100 uM after 18 hrs relative to control; type: functional; conditions: PA7 DSM 24068, 18 h, read-out: GI; in short: as §2
[5] = tested on: Mycobacterium tuberculosis; assay: Antimycobacterial activity against Mycobacterium tuberculosis H37Rv after 7 days by REMA; type: functional; conditions: 168 h
In short: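 REMA. 3-week H37Rv culture (2nd generation on Löwenstein–Jensen) vortexed with glass beads, set to 1.0 McFarland in 7H9, diluted 20-fold in 7H9 + OADC. 2-fold dilutions, final 1.6–400 µg/mL, 200 µL wells. 7 days at 35 °C, then resazurin 18 h. Fluorescence ex 520/em 590. MIC where signal plateaued or matched the 1% population control (t test).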

Acinetobacter baumannii = assay: Antibacterial activity against Acinetobacter baumannii DSM 30007 after 18 hrs; type: functional; conditions: DSM 30007, 18 h; in short: as §1
Klebsiella pneumoniae = assay: Antibacterial activity against Klebsiella pneumoniae DSM 11678 after 18 hrs; type: functional; conditions: DSM 11678, 18 h; in short: as §1
[6] = (§3) Cytotoxicity against mouse L929 cells assessed as reduction in cell viability after 5 days by WST1 assay; type: cell-based; conditions: mouse, L929 cells
In short: (§4)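 KB-3-1 or L929 cells, 1500 per well, in DMEM + 5% FBS. Exposed to serially diluted compound for 5 days. WST-1 added, plates incubated at 37 °C (20 min for KB-3-1), absorbance read at 450 nm (reference 600 nm). Viability given as % of controls.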

L929 = assay: as §3; type: cell-based; conditions: Mus musculus, L929, 120 h; in short: as §4
[7] = (§5) Cytotoxicity against human KB-3-1 cells assessed as reduction in cell viability after 5 days by WST1 assay; type: cell-based; conditions: human, KB-3-1 cells; in short: as §4
KB 3-1 = assay: as §5; type: cell-based; conditions: Homo sapiens, KB 3-1, 120 h; in short: as §4
[8] = (§6) Cytotoxicity against human MCF7 cells assessed as reduction in cell viability after 5 days by WST1 assay; type: cell-based; conditions: human, MCF7 cells
In short: (§7)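 MCF-7 cells, 3000 per well, in RPMI + 5% FBS, 0.5% NEAA, 0.5% GlutaMAX and insulin 5 µg/mL. Exposed to serially diluted compound for 5 days. WST-1 incubation 2 h at 37 °C, absorbance read at 450 nm (reference 600 nm). Viability given as % of controls.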

MCF7 = assay: as §6; type: cell-based; conditions: Homo sapiens, MCF7, 120 h; in short: as §7
[9] = Cytotoxicity against human FS4-LTM cells assessed as reduction in cell viability after 24 hrs by WST1 assay; type: cell-based; conditions: for IC50: Homo sapiens, FS4-LTM, 24 h; for IC90 at 24 h: human, FS4-LTM cells
In short: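 FS4-LTM conditionally immortalized human fibroblasts, kept without doxycycline for primary-like behaviour, in DMEM + 5% FBS. Exposed to serially diluted compound for 24 h. WST-1 added, plates incubated at 37 °C, absorbance read at 450 nm (reference 600 nm). Viability given as % of controls set to 100%.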

Bacillus subtilis = assay: Antibacterial activity against Bacillus subtilis MTCC 121 after 24 hrs by well diffusion method; type: functional; conditions: MTCC 121, 24 h
Staphylococcus aureus [10] = assay: Antibacterial activity against Staphylococcus aureus MLS16 MTCC 2940 after 24 hrs by well diffusion method; type: functional; conditions: MLS16 MTCC 2940, 24 h
Escherichia coli [11] = assay: Antibacterial activity against Escherichia coli DSM 1116 after 18 hrs; type: functional; conditions: DSM 1116, 18 h; in short: as §1
Pseudomonas aeruginosa [12] = assay: Antibacterial activity against Pseudomonas aeruginosa PA7 DSM 24068 after 18 hrs; type: functional; conditions: PA7 DSM 24068, 18 h; in short: as §1

| SMILES | MIC (Staphylococcus aureus [1]) [µM] | EC50 (Staphylococcus aureus [2]) | MIC (Staphylococcus aureus [2]) | MIC (Enterococcus faecium) [µM] | inhibition of growth at 100 µM (Escherichia coli [3]) [%] | inhibition of growth at 100 µM (Pseudomonas aeruginosa [4]) [%] | MIC [5] [µM] | MIC (Acinetobacter baumannii) [µM] | MIC (Klebsiella pneumoniae) [µM] | also measured |
| --- | --- | --- | --- | --- | --- | --- | --- | --- | --- | --- |
| CC1(C(=O)NCc2ccc(Cl)cc2)CCCC(=O)N1/N=C/c1ccc([N+](=O)[O-])o1 (centres undefined) | 100 (≈ 41.9 µg/mL) | 75 µM | 100 µM | > 100 | 84 | 98 | > 100 |  |  |  |
| CC1(C(=O)NC2CCCCC2)CN(S(=O)(=O)c2ccccc2[N+](=O)[O-])CC(=O)N1/N=C/c1ccc([N+](=O)[O-])o1 (centres undefined) | 100 (≈ 56.3 µg/mL) | 75 µM | 100 µM | > 100 | 88 | 85 | 22 (≈ 12.4 µg/mL) | > 100 | > 100 | IC90 at 120 h [6]: > 100 µM; IC50 (L929): 22.9 to 100 µM; IC90 at 120 h [7]: > 100 µM; IC50 (KB 3-1): 26.7 to 27 µM; IC90 at 120 h [8]: > 100 µM; IC50 (MCF7): 12 µM; IC50 [9]: 12 to 100 µM; IC90 at 24 h [9]: > 100 µM |
| O=C(NCc1cn(-c2ccccc2)nn1)c1ccc([N+](=O)[O-])o1 |  |  |  |  |  |  |  |  |  | MIC (Bacillus subtilis): 7.8 µg/mL (≈ 24.9 µM); MIC (Staphylococcus aureus [10]): 1.9 µg/mL (≈ 6.06 µM) |
| CC1(C(=O)NC2CCCCC2)CN(S(C)(=O)=O)CC(=O)N1/N=C/c1ccc([N+](=O)[O-])o1 (centres undefined) | > 100 | 35.7 µM | > 100 µM | > 100 |  |  | 55 (≈ 25.1 µg/mL) | > 100 | > 100 | EC50 (Enterococcus faecium): > 100 µM; EC50 (Escherichia coli [11]): > 100 µM; MIC (Escherichia coli [11]): > 100 µM; EC50 (Pseudomonas aeruginosa [12]): > 100 µM; MIC (Pseudomonas aeruginosa [12]): > 100 µM; EC50 (Acinetobacter baumannii): > 100 µM; EC50 (Klebsiella pneumoniae): > 100 µM |
| CC(=O)NC[C@H]1CN(c2ccc(N3CCOCC3)c(F)c2)C(=O)O1 [LINEZOLID] |  | 0.25 µg/mL | 0.62 µg/mL |  |  |  |  |  |  |  |
| CC1(C(=O)NC2CCCCC2)CCCC(=O)N1/N=C/c1ccc([N+](=O)[O-])o1 (centres undefined) | 100 (≈ 37.6 µg/mL) | 70 µM | 100 µM | > 100 | 81 | 88 | 33 (≈ 12.4 µg/mL) | > 100 | > 100 | IC90 at 120 h [6]: > 100 µM; IC50 (L929): 50 to 50.2 µM; IC90 at 120 h [7]: 100 µM; IC50 (KB 3-1): 61 µM; IC90 at 120 h [8]: 100 µM; IC50 (MCF7): 19 µM; IC50 [9]: 19.3 to 100 µM; IC90 at 24 h [9]: ≥ 100 µM |
| CC(C)(C)NC(=O)C1(C)COCC(=O)N1/N=C/c1ccc([N+](=O)[O-])o1 (centres undefined) | > 100 | 50 µM | > 100 µM | > 100 |  |  | > 100 | > 100 | > 100 | EC50 (Enterococcus faecium): > 100 µM; EC50 (Escherichia coli [11]): > 100 µM; MIC (Escherichia coli [11]): > 100 µM; EC50 (Pseudomonas aeruginosa [12]): > 100 µM; MIC (Pseudomonas aeruginosa [12]): > 100 µM; EC50 (Acinetobacter baumannii): > 100 µM; EC50 (Klebsiella pneumoniae): > 100 µM |
| CC1(C(=O)NC2CCCCC2)COCC(=O)N1/N=C/c1ccc([N+](=O)[O-])o1 (centres undefined) | 100 (≈ 37.8 µg/mL) | 75 µM | 100 µM | > 100 | 84 | 90 | 66 (≈ 25 µg/mL) |  |  |  |
| CC1(C(=O)NCc2ccccc2)COCC(=O)N1/N=C/c1ccc([N+](=O)[O-])o1 (centres undefined) | 100 (≈ 38.6 µg/mL) | 77 µM | 100 µM | > 100 | 83 | 86 | 65 (≈ 25.1 µg/mL) |  |  |  |
| CC1(C(=O)NC2CCCCC2)CCC(=O)N1/N=C/c1ccc([N+](=O)[O-])o1 (centres undefined) | > 100 | 79 µM | ≥ 100 µM | > 100 | 85 | 90 | 70 (≈ 25.4 µg/mL) |  |  |  |
